The source of these data is PMC10466730 (Cancer cell, 2023).

Structures are written as SMILES.

A short description of data set [1]: Toxicity in the hematopoietic system of Crbn^I391V mice. It counts as in vivo, mouse. Particulars: four rounds of 223 mg/kg, weekly. The essentials:
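Female Crbn^I391V mice aged 8–12 weeks received DMSO or 223 mg/kg test compound once weekly for four rounds. They were sacrificed 4 weeks later. Blood was analysed on a hematology analyser, and stem/progenitor compartments were assessed by flow cytometry.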

The test system of data set [2] is MLL-AF9 Crbn^I391V cells. In words: Pharmacodynamics in BL6 mice transplanted with MLL-AF9 Crbn^I391V cells. Format: in vivo, mouse. The following applies: one injection 223 mg/kg, 24, 48 and 72 h.
The subject of data set [3] is MOLM-13 cells. Kind of data set: Efficacy in NSG mice transplanted with MOLM-13 cells. The following applies: 223 mg/kg weekly, vs DMSO. It counts as in vivo.
The test system of data set [4] is MOLM-13 cells. Kind of data set: Viability assay in MOLM-13 cells. It counts as cell-based, human. Particulars: Homo sapiens, MOLM-13, 72 h, read-out: IC50 (cell viability). The essentials:
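Human AML cell lines were plated at 10,000 cells per well with increasing test compound up to 100 μM for 72 h at 37 °C, 5% CO₂. CellTiter-Glo was added 1:1 for 15 min at room temperature and luminescence was read; MTT was used as an alternative read-out. Percent viability was fitted by non-linear regression to give IC50. Three independent experiments, triplicates.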

A further data set addresses CK1α (Homo sapiens, UniProt P48729+Q96SW2). Kind of data set: Western blot of CK1α in MOLM-13 cells. It counts as cell-based. The following applies: MOLM-13. The essentials:
(§1)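 MOLM-13 cells (1 × 10⁶) were treated 24 h with test compound diluted from DMSO stocks. Cells were pelleted, washed with PBS, lysed in Laemmli buffer by vortexing for 10 min, and boiled at 95 °C for 5 min. Lysates were resolved on 4–15% gradient SDS-PAGE, transferred to PVDF and immunoblotted with target-specific antibodies.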

For another data set, the system named is AML PDX#2. Kind of data set: Efficacy in NSG mice transplanted with AML PDX. Format: in vivo, mouse.
Another data set deals with IKZF2 (Homo sapiens, UniProt Q96SW2+Q9UKS7). In words: Western blot of IKZF2 in MOLM-13 cells. The following applies: MOLM-13, 24 h. Format: cell-based. The method, boiled down:
as §1

The next data set in a line: Pharmacokinetics in mice. It counts as in vivo, mouse. The following applies: female, Crbn^I391V, mouse, plasma, ip, 223 mg/kg. The essentials: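 Single intraperitoneal doses in DMSO: one test compound at 5 or 50 mg/kg in male CD1 mice, another at 223 mg/kg in female Crbn^I391V mice. Plasma was collected at set times and compound levels were measured by HPLC.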
A short description of the next data set: Solubility in DMSO. Format: physicochemical.
The subject of data set [5] is MLL-AF9 Crbn^I391V cells. Kind of data set: Efficacy in Crbn^I391V mice transplanted with MLL-AF9 Crbn^I391V cells. Format: in vivo, mouse. The following applies: 223 mg/kg weekly, non-irradiated Crbn^I391V mice.
The subject of data set [6] is MLL-AF9 Crbn^I391V cells. Kind of data set: Efficacy in BL6 mice transplanted with MLL-AF9 Crbn^I391V cells. Format: in vivo.

CK1α, sequence (P48729 whole entry): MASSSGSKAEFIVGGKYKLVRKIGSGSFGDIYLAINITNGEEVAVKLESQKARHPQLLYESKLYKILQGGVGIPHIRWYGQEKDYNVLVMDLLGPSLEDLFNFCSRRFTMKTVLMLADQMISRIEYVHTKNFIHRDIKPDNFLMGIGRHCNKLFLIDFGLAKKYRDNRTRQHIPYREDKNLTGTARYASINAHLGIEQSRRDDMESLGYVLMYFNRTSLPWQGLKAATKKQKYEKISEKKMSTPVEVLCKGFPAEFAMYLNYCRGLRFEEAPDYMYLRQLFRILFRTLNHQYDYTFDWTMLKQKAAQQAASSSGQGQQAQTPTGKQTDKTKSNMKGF
CK1α, sequence (Q96SW2 whole entry): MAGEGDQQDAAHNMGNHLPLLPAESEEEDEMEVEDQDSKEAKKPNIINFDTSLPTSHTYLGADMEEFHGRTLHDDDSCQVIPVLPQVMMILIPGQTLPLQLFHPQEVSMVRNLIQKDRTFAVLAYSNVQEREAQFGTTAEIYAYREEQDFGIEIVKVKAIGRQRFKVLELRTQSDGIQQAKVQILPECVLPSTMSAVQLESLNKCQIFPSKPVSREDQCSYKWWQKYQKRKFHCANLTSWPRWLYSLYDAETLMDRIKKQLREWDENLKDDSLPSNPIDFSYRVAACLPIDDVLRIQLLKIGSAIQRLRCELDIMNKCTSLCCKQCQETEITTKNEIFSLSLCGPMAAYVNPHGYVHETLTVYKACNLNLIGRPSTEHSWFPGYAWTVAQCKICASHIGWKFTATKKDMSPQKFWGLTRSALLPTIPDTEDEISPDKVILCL
CK1α, sequence (Q16531 whole entry partner): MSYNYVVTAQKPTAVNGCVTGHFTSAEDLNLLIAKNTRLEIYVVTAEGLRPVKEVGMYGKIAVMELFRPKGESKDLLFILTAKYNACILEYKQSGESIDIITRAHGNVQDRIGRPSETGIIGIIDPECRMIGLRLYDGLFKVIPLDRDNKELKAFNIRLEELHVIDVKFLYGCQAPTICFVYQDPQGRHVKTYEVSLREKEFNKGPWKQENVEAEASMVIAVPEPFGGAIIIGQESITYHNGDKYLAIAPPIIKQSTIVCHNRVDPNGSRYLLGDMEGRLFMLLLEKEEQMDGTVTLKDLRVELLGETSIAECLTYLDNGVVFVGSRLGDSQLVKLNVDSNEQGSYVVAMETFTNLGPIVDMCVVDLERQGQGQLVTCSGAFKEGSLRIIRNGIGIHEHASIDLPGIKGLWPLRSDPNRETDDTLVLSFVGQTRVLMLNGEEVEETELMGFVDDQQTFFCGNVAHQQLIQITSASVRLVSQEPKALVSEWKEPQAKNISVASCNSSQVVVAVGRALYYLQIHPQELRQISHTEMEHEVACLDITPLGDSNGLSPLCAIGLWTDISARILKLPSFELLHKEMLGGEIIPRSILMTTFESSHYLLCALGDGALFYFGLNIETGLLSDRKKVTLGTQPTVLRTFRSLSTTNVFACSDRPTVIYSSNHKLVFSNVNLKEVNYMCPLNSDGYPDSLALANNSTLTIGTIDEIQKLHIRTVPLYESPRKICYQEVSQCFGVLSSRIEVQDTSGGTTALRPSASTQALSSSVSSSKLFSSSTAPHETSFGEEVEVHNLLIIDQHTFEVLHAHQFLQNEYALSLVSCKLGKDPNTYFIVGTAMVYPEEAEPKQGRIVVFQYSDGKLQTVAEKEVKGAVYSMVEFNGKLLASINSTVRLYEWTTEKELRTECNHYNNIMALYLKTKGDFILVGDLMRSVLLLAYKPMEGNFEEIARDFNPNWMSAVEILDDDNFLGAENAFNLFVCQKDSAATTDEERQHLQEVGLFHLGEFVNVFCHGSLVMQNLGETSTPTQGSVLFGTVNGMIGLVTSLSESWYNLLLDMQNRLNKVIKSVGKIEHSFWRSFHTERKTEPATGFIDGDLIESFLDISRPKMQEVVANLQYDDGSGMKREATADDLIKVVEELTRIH
IKZF2, sequence (Q9UKS7 whole entry): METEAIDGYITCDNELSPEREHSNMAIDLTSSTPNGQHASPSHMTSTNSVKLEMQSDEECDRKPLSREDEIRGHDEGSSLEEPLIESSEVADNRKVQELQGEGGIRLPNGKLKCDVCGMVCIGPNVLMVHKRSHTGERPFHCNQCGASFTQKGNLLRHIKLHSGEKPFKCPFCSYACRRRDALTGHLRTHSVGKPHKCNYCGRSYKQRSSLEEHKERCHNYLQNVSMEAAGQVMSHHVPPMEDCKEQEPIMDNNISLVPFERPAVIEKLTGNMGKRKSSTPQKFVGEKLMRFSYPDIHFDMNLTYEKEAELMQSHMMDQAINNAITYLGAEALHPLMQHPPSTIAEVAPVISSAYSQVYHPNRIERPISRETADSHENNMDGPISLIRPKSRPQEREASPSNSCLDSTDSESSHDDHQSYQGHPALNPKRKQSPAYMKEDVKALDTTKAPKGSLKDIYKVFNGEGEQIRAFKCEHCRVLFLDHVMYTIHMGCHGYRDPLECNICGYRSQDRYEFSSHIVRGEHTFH
IKZF2, sequence (Q96SW2 whole entry): as the sequence (Q96SW2 whole entry) above
IKZF2, sequence (Q16531 whole entry partner): as the sequence (Q16531 whole entry partner) above

For `COc1cccc2c1OCC(C(=O)Nc1ccc3c(c1)CN(C1CCC(=O)NC1=O)C3=O)=C2` (stereo not shown) [DEG-77, N-(2-(2,6-dioxopiperidin-3-yl)-1-oxoisoindolin-5-yl)-8-methoxy-2H-chromene-3-carboxamide], the WBC counts result in [1] is “modest reduction of WBC counts”. Besides, the “platelets and RBC counts” value in data set [1] is recorded as “remained unchanged”. In [1], the “stem cell compartment frequency” value was “reduced HSC and MPP1 frequency”. Besides, the “degradation of IKZF2, CK1α, GSPT1 in bone marrow and splenic leukemic cells” value with MLL-AF9 Crbn^I391V cells [2] was “degradation of IKZF2 and CK1α but not GSPT1”. The survival result in the data set with MOLM-13 cells [3] is given as “increased survival”; in the data set with AML PDX#2 (223 mg/kg weekly from 4 weeks post-transplant), “significant extension of survival”; in the data set on MLL-AF9 Crbn^I391V cells [5] it was “significant increase in survival”; in the data set on MLL-AF9 Crbn^I391V cells [6] (223 mg/kg weekly, vehicle 35 days), 66 days. In addition, in the data set on MOLM-13 cells [4], the IC50 was 4 nM. Besides, at CK1α, the “CK1α degradation (Western blot)” value is “maintained comparable activity”. The “engraftment of PDX cells in the bone marrow” value with AML PDX#2 (after a single injection, >85% prior to treatment) is given as “around 40%”. Besides, at IKZF2, the “IKZF2 degradation (Western blot)” value is “maintained comparable activity”. In addition, the half-life in the data set “Pharmacokinetics in mice” was 16.9 h. The “increase in solubility in DMSO compared to DEG-35” value in the data set “Solubility in DMSO” was 10 fold. In the data set with MLL-AF9 Crbn^I391V cells [6] (223 mg/kg weekly), the body weight entry was “without loss of total body weight”. The “leukemia progression in secondary transplant” value in the data set on MLL-AF9 Crbn^I391V cells [6] (cells from mice treated in the primary transplant) is recorded as “pronounced delay in leukemia progression”.
